Calls of active or inactive are those of the source. No cut-off for these calls is given here.
Legend:
[1] = molecular target: Substance-P receptor (Cavia porcellus) (UniProt P30547); assay: Agonist activity at neurokinin-1 receptor in Hartley guniea pig isolated ileum/Longitudinal Muscle with Myenteric Plexus assessed as inhibition of electrically-stimulated muscle contraction at 30 nM; assay type: tissue-based
Mu-type opioid receptor [2] = molecular target: T1, Mu-type opioid receptor (Homo sapiens, UniProt P35372); assay: Binding affinity to mu opioid receptor (unknown origin)
Homo sapiens [3] = species: Homo sapiens; assay: Selectivity ratio of Ki for mu opioid receptor (unknown origin) to Ki for delta opioid receptor (unknown origin)
Mu-type opioid receptor [4] = molecular target: T1, Mu-type opioid receptor; assay: Agonist activity at mu opioid receptor (unknown origin) expressed in HEK293 cells assessed as inhibition of forskolin-induced cAMP accumulation by bioluminescent assay; assay type: functional, cell-based
[5] = molecular target: T2, Delta-type opioid receptor (Homo sapiens, UniProt P41143); assay: Binding affinity to delta opioid receptor (unknown origin)
[6] = Half-life in rat plasma at 50 ug/ml by RP-HPLC assay; assay type: ADME, cell-free
Method in brief: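 50 mg/mL DMSO stock diluted 1000-fold into rat plasma (final 50 μg/mL), 37 °C. Aliquots at 0.5–8 h quenched with acetonitrile, centrifuged; parent remaining by RP-HPLC C18. Two independent runs, each in duplicate; half-life from mean of the two.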

[7] = Metabolic stability in rat plasma assessed as compound remaining at 50 ug/ml […] by RP-HPLC assay; assay type: ADME, cell-free; conditions: read-out: Stability
[8] = molecular target: Delta-type opioid receptor (Mus musculus, UniProt P32300); assay: Agonist activity at delta opioid receptor in ICR mouse isolated vas deferens assessed as inhibition of electrically-stimulated muscle contraction; assay type: tissue-based
[9] = molecular target: T2, Delta-type opioid receptor; assay: Agonist activity at delta receptor (unknown origin) expressed in HEK293 cells assessed as inhibition of forskolin-induced cAMP accumulation by bioluminescent assay; assay type: functional, cell-based
Rattus norvegicus = species: Rattus norvegicus; assay: Neurotoxicity in Sprague-Dawley rat assessed as motor impairment at 10 ug/5 ul, it by rotarod test; assay type: toxicity, organism-based; conditions: in vivo, icv_or_intrathecal
Method in brief: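 Intrathecal catheterized Sprague–Dawley rats given 10 μg in 5 μL; motor function assessed by rotarod.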

[10] = molecular target: Substance-P receptor (Cavia porcellus) (UniProt P30547); assay: Agonist activity at neurokinin-1 receptor in Hartley guniea pig isolated ileum/Longitudinal Muscle with Myenteric Plexus assessed as inhibition of electrically-stimulated muscle contraction at 100 nM; assay type: tissue-based
[11] = Selectivity ratio of IC50 for mu opioid receptor in Hartley guniea pig isolated ileum to IC50 for delta opioid receptor in ICR mouse isolated vas deferens; assay type: tissue-based
Homo sapiens [12] = species: Homo sapiens; assay: Selectivity ratio of IC50 for mu opioid receptor (unknown origin) to IC50 for delta opioid receptor (unknown origin)
[13] = molecular target: Substance-P receptor (Homo sapiens) (UniProt P25103); assay: Antagonist activity at neurokinin-1 receptor (unknown origin) expressed in CHO cells assessed as inhibition of substance-P induced calcium flux by bioluminescent assay; assay type: functional, cell-based
[14] = molecular target: Substance-P receptor (Cavia porcellus) (UniProt P30547); assay: Antagonist activity at neurokinin-1 receptor in Hartley guniea pig isolated ileum/Longitudinal Muscle with Myenteric Plexus assessed as inhibition of electrically-stimulated muscle contraction; assay type: tissue-based
[15] = molecular target: Substance-P receptor (Cavia porcellus) (UniProt P30547); assay: Agonist activity at neurokinin-1 receptor in Hartley guniea pig isolated ileum assessed as inhibition of electrically-stimulated muscle contraction at 1 uM; assay type: tissue-based; parameters: scale not given: the % may be the effect or the level left
[16] = molecular target: Substance-P receptor (Cavia porcellus) (UniProt P30547); assay: Agonist activity at neurokinin-1 receptor in Hartley guniea pig isolated ileum/Longitudinal Muscle with Myenteric Plexus assessed as inhibition of electrically-stimulated muscle contraction at 300 nM; assay type: tissue-based
Substance-P receptor = Substance-P receptor (Rattus norvegicus, UniProt P14600); assay: Displacement of [3H]SP from rat neurokinin-1 receptor expressed in CHO cells incubated for 20 mins by liquid scintillation counting; assay type: cell-based
Method in brief: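 CHO membranes with human or rat NK1: six compound concentrations in duplicate with 20 μg membrane and 0.5 nM [3H]SP in 50 mM Tris pH 7.4, 5 mM MgCl2 plus peptidase inhibitors; 25 °C, 20 min. Nonspecific binding with 10 μM SP. GF/B filtration (PEI-soaked), scintillation counting.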

Mu-type opioid receptor [17] = molecular target: Mu-type opioid receptor (Cavia porcellus, UniProt P97266); assay: Agonist activity at mu opioid receptor in Hartley guniea pig isolated ileum assessed as inhibition of electrically-stimulated muscle contraction; assay type: tissue-based
Sequence of Mu-type opioid receptor (Cavia porcellus, UniProt P97266) (P97266 whole entry): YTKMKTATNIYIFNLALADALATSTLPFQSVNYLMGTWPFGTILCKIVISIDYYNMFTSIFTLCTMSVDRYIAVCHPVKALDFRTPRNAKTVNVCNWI

Sequence of Substance-P receptor (Cavia porcellus) (P30547 whole entry): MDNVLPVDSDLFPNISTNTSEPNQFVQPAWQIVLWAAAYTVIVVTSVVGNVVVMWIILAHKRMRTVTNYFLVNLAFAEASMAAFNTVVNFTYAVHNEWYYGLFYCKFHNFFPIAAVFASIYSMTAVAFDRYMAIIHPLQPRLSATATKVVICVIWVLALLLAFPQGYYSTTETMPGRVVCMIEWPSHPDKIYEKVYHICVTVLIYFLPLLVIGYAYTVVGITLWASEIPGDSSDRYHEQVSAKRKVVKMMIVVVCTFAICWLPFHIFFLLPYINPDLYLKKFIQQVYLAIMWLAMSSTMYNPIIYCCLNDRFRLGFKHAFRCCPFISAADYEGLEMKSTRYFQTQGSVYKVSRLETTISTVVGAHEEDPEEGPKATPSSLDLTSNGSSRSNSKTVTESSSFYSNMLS
T2 sequence (P41143 whole entry): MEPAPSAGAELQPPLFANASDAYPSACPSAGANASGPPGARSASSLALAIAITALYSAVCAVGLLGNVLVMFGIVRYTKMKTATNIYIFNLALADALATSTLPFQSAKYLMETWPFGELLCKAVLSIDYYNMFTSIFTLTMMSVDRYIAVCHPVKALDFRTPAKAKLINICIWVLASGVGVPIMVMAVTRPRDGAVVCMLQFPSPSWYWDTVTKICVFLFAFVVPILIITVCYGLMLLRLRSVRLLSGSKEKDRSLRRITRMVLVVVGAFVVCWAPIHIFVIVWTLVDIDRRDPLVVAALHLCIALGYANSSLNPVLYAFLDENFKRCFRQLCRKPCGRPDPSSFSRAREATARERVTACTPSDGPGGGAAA
T1 sequence (P35372 whole entry): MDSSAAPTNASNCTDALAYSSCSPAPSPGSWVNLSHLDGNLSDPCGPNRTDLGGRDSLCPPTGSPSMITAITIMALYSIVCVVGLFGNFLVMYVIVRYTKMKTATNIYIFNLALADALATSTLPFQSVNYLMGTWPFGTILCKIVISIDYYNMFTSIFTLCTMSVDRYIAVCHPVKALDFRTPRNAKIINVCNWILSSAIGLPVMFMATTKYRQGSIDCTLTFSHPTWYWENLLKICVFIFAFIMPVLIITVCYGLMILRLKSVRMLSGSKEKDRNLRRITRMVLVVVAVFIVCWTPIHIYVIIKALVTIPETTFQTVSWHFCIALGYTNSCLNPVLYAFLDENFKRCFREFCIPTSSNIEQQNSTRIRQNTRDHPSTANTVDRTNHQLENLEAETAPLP
Sequence of Substance-P receptor (P14600 whole entry): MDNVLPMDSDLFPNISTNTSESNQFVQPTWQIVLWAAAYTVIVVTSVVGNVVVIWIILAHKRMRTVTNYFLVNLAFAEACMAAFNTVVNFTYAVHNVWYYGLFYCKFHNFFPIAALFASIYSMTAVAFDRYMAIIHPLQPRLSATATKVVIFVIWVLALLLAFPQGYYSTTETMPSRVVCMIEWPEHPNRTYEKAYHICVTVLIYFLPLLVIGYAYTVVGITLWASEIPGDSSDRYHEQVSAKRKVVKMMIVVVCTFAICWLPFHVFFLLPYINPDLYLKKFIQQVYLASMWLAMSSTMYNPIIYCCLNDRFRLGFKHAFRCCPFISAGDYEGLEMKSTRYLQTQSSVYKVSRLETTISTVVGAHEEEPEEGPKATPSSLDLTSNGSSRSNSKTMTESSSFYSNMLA
Sequence of Delta-type opioid receptor (Mus musculus, UniProt P32300) (P32300 whole entry): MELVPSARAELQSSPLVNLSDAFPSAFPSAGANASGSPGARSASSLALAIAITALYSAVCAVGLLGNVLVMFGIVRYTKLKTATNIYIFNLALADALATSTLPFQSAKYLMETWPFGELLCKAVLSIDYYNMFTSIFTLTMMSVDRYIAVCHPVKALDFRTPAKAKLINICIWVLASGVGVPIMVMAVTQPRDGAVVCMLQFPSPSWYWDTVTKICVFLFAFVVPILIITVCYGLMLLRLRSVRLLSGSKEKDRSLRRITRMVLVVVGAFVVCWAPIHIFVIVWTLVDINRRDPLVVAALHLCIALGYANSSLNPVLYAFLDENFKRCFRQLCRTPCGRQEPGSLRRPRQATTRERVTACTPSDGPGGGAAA
Sequence of Substance-P receptor (Homo sapiens) (P25103 whole entry): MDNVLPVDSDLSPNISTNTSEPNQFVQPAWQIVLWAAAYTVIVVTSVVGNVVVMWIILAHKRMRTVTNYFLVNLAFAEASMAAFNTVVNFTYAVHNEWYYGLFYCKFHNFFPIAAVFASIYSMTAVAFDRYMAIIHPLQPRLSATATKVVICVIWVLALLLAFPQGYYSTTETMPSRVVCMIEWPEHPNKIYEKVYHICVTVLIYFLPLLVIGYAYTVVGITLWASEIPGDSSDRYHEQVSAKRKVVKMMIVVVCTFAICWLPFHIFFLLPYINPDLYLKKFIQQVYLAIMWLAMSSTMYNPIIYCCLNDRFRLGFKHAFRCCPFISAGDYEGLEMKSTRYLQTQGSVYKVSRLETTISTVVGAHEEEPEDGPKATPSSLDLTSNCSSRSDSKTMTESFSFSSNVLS

CC(C)C[C@H](NC(=O)[C@@H]1CCCN1C(=O)[C@H](Cc1ccc(F)cc1)NC(=O)CNC(=O)[C@H](C)NC(=O)[C@@H](N)Cc1ccc(O)cc1)C(=O)N[C@@H](Cc1c[nH]c2ccccc12)C(=O)NCc1cc(C(F)(F)F)cc(C(F)(F)F)c1
Activity [1]: inactive

Cc1cc(O)cc(C)c1C[C@H](N)C(=O)N[C@H](C)C(=O)NCC(=O)N(C)[C@@H](Cc1ccc(F)cc1)C(=O)N1CCC[C@H]1C(=O)N[C@@H](CC(C)C)C(=O)N[C@@H](Cc1c[nH]c2ccccc12)C(=O)NCc1cc(C(F)(F)F)cc(C(F)(F)F)c1
IC50 (Mu-type opioid receptor [2]): 2.82 nM

Cc1cc(O)cc(C)c1C[C@H](N)C(=O)N[C@@H](C)C(=O)NCC(=O)N[C@@H](Cc1ccc(F)cc1)C(=O)N1CCC[C@H]1C(=O)N[C@@H](CC(C)C)C(=O)N[C@@H](Cc1c[nH]c2ccccc12)C(=O)NCc1cc(C(F)(F)F)cc(C(F)(F)F)c1
Activity [1]: inactive | Ratio Ki (Homo sapiens [3]): 1

Cc1cc(O)cc(C)c1C[C@H](N)C(=O)N[C@H](C)C(=O)NCC(=O)N[C@@H](Cc1ccc(F)cc1)C(=O)N1CCC[C@H]1C(=O)N[C@@H](CC(C)C)C(=O)N[C@@H](Cc1c[nH]c2ccccc12)C(=O)NCc1cc(C(F)(F)F)cc(C(F)(F)F)c1
IC50 (Mu-type opioid receptor [4]): 59 nM | IC50 [5]: 66.1 nM | half-life at 50 ug/ml [6]: > 12 h | IC50 (Mu-type opioid receptor [2]): 1.91 nM | remaining at 50 ug/ml [7]: 100% | IC50 [8]: 2 nM | IC50 [9]: 21 nM

Cc1cc(O)cc(C)c1C[C@H](N)C(=O)N[C@@H](C)C(=O)NCC(=O)N(C)[C@@H](Cc1ccc(F)cc1)C(=O)N1CCC[C@H]1C(=O)N[C@@H](CC(C)C)C(=O)N[C@@H](Cc1c[nH]c2ccccc12)C(=O)NCc1cc(C(F)(F)F)cc(C(F)(F)F)c1
Activity [1]: inactive

Cc1cc(O)cc(C)c1C[C@H](N)C(=O)N[C@H](C)C(=O)NCC(=O)N(C)[C@@H](Cc1ccccc1)C(=O)N1CCC[C@H]1C(=O)N[C@@H](CC(C)C)C(=O)N[C@@H](Cc1c[nH]c2ccccc12)C(=O)NCc1cc(C(F)(F)F)cc(C(F)(F)F)c1
IC50 (Mu-type opioid receptor [4]): 39 nM | Activity (Rattus norvegicus): Toxic | IC50 (Mu-type opioid receptor [2]): 1.66 nM | remaining at 50 ug/ml [7]: 100% | IC50 [9]: 30 nM

CC(C)C[C@H](NC(=O)[C@@H]1CCCN1C(=O)[C@H](Cc1ccccc1)N(C)C(=O)CNC(=O)[C@H](C)NC(=O)[C@@H](N)Cc1ccc(O)cc1)C(=O)N[C@@H](Cc1c[nH]c2ccccc12)C(=O)NCc1cc(C(F)(F)F)cc(C(F)(F)F)c1
Activity [10]: inactive | Ratio IC50 [11]: 2

Cc1cc(O)cc(C)c1C[C@H](N)C(=O)N[C@@H](C)C(=O)NCC(=O)N[C@@H](Cc1ccccc1)C(=O)N1CCC[C@H]1C(=O)N[C@@H](CC(C)C)C(=O)N[C@@H](Cc1c[nH]c2ccccc12)C(=O)NCc1cc(C(F)(F)F)cc(C(F)(F)F)c1
Ratio IC50 (Homo sapiens [12]): 6 | Activity [10]: inactive | Ke [13]: 11 nM | Ratio IC50 [11]: 26 | Ratio Ki (Homo sapiens [3]): 3 | Ke [14]: 25 nM

Cc1cc(O)cc(C)c1C[C@H](N)C(=O)N[C@@H](C)C(=O)NCC(=O)N[C@@H](Cc1ccc(I)cc1)C(=O)N1CCC[C@H]1C(=O)N[C@@H](CC(C)C)C(=O)N[C@@H](Cc1c[nH]c2ccccc12)C(=O)NCc1cc(C(F)(F)F)cc(C(F)(F)F)c1
Activity [15]: 41% | Activity [16]: inactive

Cc1cc(O)cc(C)c1C[C@H](N)C(=O)N[C@H](C)C(=O)NCC(=O)N[C@@H](Cc1ccc(Br)cc1)C(=O)N1CCC[C@H]1C(=O)N[C@@H](CC(C)C)C(=O)N[C@@H](Cc1c[nH]c2ccccc12)C(=O)NCc1cc(C(F)(F)F)cc(C(F)(F)F)c1
IC50 (Mu-type opioid receptor [2]): 11 nM

CC(C)C[C@H](NC(=O)[C@@H]1CCCN1C(=O)[C@H](Cc1ccccc1)N(C)C(=O)CNC(=O)[C@@H](C)NC(=O)[C@@H](N)Cc1ccc(O)cc1)C(=O)N[C@@H](Cc1c[nH]c2ccccc12)C(=O)NCc1cc(C(F)(F)F)cc(C(F)(F)F)c1
IC50 (Mu-type opioid receptor [2]): 89.1 nM

CC(C)C[C@H](NC(=O)[C@@H]1CCCN1C(=O)[C@H](Cc1ccc(F)cc1)NC(=O)CNC(=O)[C@@H](C)NC(=O)[C@@H](N)Cc1ccc(O)cc1)C(=O)N[C@@H](Cc1c[nH]c2ccccc12)C(=O)NCc1cc(C(F)(F)F)cc(C(F)(F)F)c1
IC50 [5]: 15.5 nM | Ki [5]: 7 nM | IC50 (Mu-type opioid receptor [2]): 8.32 nM | remaining at 50 ug/ml [7]: 100% | Ki (Substance-P receptor): 34 nM

Cc1cc(O)cc(C)c1C[C@H](N)C(=O)N[C@H](C)C(=O)NCC(=O)N[C@@H](Cc1ccc(Cl)cc1)C(=O)N1CCC[C@H]1C(=O)N[C@@H](CC(C)C)C(=O)N[C@@H](Cc1c[nH]c2ccccc12)C(=O)NCc1cc(C(F)(F)F)cc(C(F)(F)F)c1
IC50 (Mu-type opioid receptor [2]): 4.68 nM

Cc1cc(O)cc(C)c1C[C@H](N)C(=O)N[C@H](C)C(=O)NCC(=O)N[C@@H](Cc1ccccc1)C(=O)N1CCC[C@H]1C(=O)N[C@@H](CC(C)C)C(=O)N[C@@H](Cc1c[nH]c2ccccc12)C(=O)NCc1cc(C(F)(F)F)cc(C(F)(F)F)c1
IC50 (Mu-type opioid receptor [4]; hek293): 46 nM | IC50 (Mu-type opioid receptor [17]): 81 nM | IC50 (Mu-type opioid receptor [2]): 2.34 nM | Ki (Mu-type opioid receptor [2]): 3 nM | Ki (Substance-P receptor; cho): 27 nM | IC50 ([9]; hek293): 7.2 nM

Cc1cc(O)cc(C)c1C[C@H](N)C(=O)N[C@@H](C)C(=O)NCC(=O)N[C@@H](Cc1ccc(Cl)cc1)C(=O)N1CCC[C@H]1C(=O)N[C@@H](CC(C)C)C(=O)N[C@@H](Cc1c[nH]c2ccccc12)C(=O)NCc1cc(C(F)(F)F)cc(C(F)(F)F)c1
Activity [16]: inactive | Ratio IC50 [11]: 7 | Ratio Ki (Homo sapiens [3]): 1

Cc1cc(O)cc(C)c1C[C@H](N)C(=O)N[C@@H](C)C(=O)NCC(=O)N[C@@H](Cc1ccc(Br)cc1)C(=O)N1CCC[C@H]1C(=O)N[C@@H](CC(C)C)C(=O)N[C@@H](Cc1c[nH]c2ccccc12)C(=O)NCc1cc(C(F)(F)F)cc(C(F)(F)F)c1
Activity [10]: inactive

Cc1cc(O)cc(C)c1C[C@H](N)C(=O)N[C@H](C)C(=O)NCC(=O)N[C@@H](Cc1ccc(I)cc1)C(=O)N1CCC[C@H]1C(=O)N[C@@H](CC(C)C)C(=O)N[C@@H](Cc1c[nH]c2ccccc12)C(=O)NCc1cc(C(F)(F)F)cc(C(F)(F)F)c1
IC50 (Mu-type opioid receptor [2]): 13.2 nM

CC(C)C[C@H](NC(=O)[C@@H]1CCCN1C(=O)[C@H](Cc1ccccc1)NC(=O)CNC(=O)[C@@H](C)NC(=O)[C@@H](N)Cc1ccc(O)cc1)C(=O)N[C@@H](Cc1c[nH]c2ccccc12)C(=O)NCc1cc(C(F)(F)F)cc(C(F)(F)F)c1
IC50 (Mu-type opioid receptor [2]): 20 nM | Ki (Mu-type opioid receptor [2]): 9.5 nM

Cc1cc(O)cc(C)c1C[C@H](N)C(=O)N[C@@H](C)C(=O)NCC(=O)N(C)[C@@H](Cc1ccccc1)C(=O)N1CCC[C@H]1C(=O)N[C@@H](CC(C)C)C(=O)N[C@@H](Cc1c[nH]c2ccccc12)C(=O)NCc1cc(C(F)(F)F)cc(C(F)(F)F)c1
Activity [1]: inactive
